Measurements reported in publication PMC3266058 (Journal of Medicinal Chemistry, 2011).
Like-named read-outs stand apart in the source and are kept apart here.

Assays:
[1] = test system: colon 26 murine tumor cell line; details: read-out: cytotoxicity IC50, colon 26; ref 9a; cited from earlier work
MCF-7 cells = assay: Antiproliferative MTT assay, MCF-7; assay type: cell-based; details: Homo sapiens, MCF7, 72 h, read-out: IC50 MCF-7
Jurkat cells = assay: Antiproliferative MTT assay, Jurkat; assay type: cell-based; details: Homo sapiens, 72 h, read-out: IC50 Jurkat
Outline: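 Cells (8 × 10^3 per well in complete medium) settled 18 h at 37 °C, 5% CO2, then medium replaced with fresh medium holding test compound at a range of concentrations (10 mM DMSO stocks; final DMSO ≤0.25%) for 72 h at 37 °C. Viability read by MTT.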

A549 cells [2] = assay: Antiproliferative MTT assay, A549; assay type: cell-based; details: Homo sapiens, A549, 72 h, read-out: IC50 A549
HL-60 cells = assay: Antiproliferative MTT assay, HL-60; assay type: cell-based; details: Homo sapiens, HL-60, 72 h, read-out: IC50 HL-60
HeLa cells [3] = assay: Antiproliferative MTT assay, HeLa; assay type: cell-based; details: Homo sapiens, 72 h, read-out: IC50 HeLa
Bcl-2 = assay: Western blot, Bcl-2 in HeLa cells; assay type: cell-based, human; details: after 48 h
Outline: (§1)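 HeLa cells were treated with test compound (DMSO ≤0.25%) for the indicated times, then washed twice in ice-cold PBS. They were lysed on ice for 30 min and spun at 15000g, 4 °C, 10 min; protein was measured by BCA. 20 μg was run on 7.5–15% SDS-PAGE and transferred to PVDF. Membranes were blocked overnight at 4 °C, then probed 2 h at room temperature with primary antibodies (total caspase-3, cleaved caspase-9, cyclin B, Bcl-2, Bax, XIAP). Peroxidase secondary was applied for 60 min, with ECL detection and β-actin reprobe as the loading control.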

[4] = Body weight of treated xenograft mice; assay type: in vivo, BALB/c-nu nude mice; details: 100 mg/kg intraperitoneally, 3 doses; whole treatment period
Outline: (§2)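 Female BALB/c-nu nude mice, 4 weeks old (15−18 g), kept pathogen-free. HT-29 cells at 1 × 10^7 cells/mL in serum-free RPMI 1640 were injected (0.2 mL) subcutaneously in the back. At ~300 mm3, 18 mice were randomised to vehicle or treatment groups (six per group). Test compound was given in DMSO i.p. at 0.01 mL/g (100 mg/kg) on days 0, 2 and 4. Tumour size (caliper, V = LW²/2) and body weight were recorded at each time point. Results are mean ± SEM; two-sided Student's t test.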

HeLa cells [5] = assay: Mitochondrial ROS production; assay type: cell-based, human; details: HE and H2-DCFDA, 24 or 48 h, vs control cells
Outline: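 HeLa cells were cultured in DMEM with 10% FBS and antibiotics and exposed to test compound for 24 or 48 h, with final DMSO ≤0.25%. Cells were then stained with hydroethidine or H2-DCFDA, and ROS were measured by flow cytometry. Data are mean ± SEM of three independent experiments.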

bovine brain tubulin = bovine brain tubulin (Bos taurus, UniProt P81947+Q6B856); assay: Inhibition of tubulin polymerization; assay type: biochemical; details: tubulin assembly assay
Bax = assay: Western blot, Bax in HeLa cells; assay type: cell-based, human
Outline: as §1

HeLa cells [6] = assay: Flow cytometric cell cycle analysis; assay type: cell-based, human; details: 24 h
Outline: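 Exponentially growing HeLa cells (5 × 10^5), grown in DMEM with 10% FBS and penicillin/streptomycin, were exposed to 15–250 nM test compound for 24 h, with DMSO ≤0.25%. Cells were fixed in ice-cold 70% ethanol, treated with lysis buffer containing RNase A and 0.1% Triton X-100, and stained with propidium iodide. DNA content was measured by flow cytometry. Results are mean ± SEM of three independent experiments.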

caspase-9 = assay: Western blot, caspase-9 in HeLa cells; assay type: cell-based, human; details: 24 or 48 h
Outline: as §1

HeLa cells [7] = assay: Mitochondrial membrane potential; assay type: cell-based, human; details: JC-1, 24 or 48 h
Outline: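 HeLa cells in DMEM with 10% FBS were incubated 24 or 48 h with test compound (final DMSO ≤0.25%), then stained with the cationic dye JC-1 and analysed by flow cytometry. Polarized mitochondria give red aggregate emission (590 nm); depolarized ones give monomer emission (530 nm). Data are mean ± SEM of three independent experiments.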

caspase-3 = assay: Western blot, caspase-3 in HeLa cells; assay type: cell-based, human; details: 24 or 48 h
Outline: as §1

XIAP = assay: Western blot, XIAP in HeLa cells; assay type: cell-based, human; details: 24 or 48 h
Outline: as §1

cyclin B1 = assay: Western blot, cyclin B1 in HeLa cells; assay type: cell-based, human; details: 24 and 48 h
Outline: as §1

HeLa cells [8] = assay: Annexin-V/PI apoptosis assay; assay type: cell-based, human; details: 24 or 48 h, vs control
Outline: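 HeLa cells grown in DMEM with 10% FBS, penicillin G and streptomycin, then exposed to test compound (10 mM DMSO stocks; final DMSO ≤0.25%). Phosphatidylserine exposure was read by flow cytometry after annexin-V-FITC labelling per kit instructions, with simultaneous PI staining. Excitation was 488 nm, with emission filters at 525 nm (FITC) and 585 nm (PI).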

[9] = test system: six human cancer cell lines (HeLa, A549, HL-60, Jurkat, MCF-7, HT-29); assay: Antiproliferative activity over the panel of six human cancer cell lines; assay type: cell-based; details: all cell lines
HT-29 xenograft = assay: In vivo antitumor activity, HT-29 xenograft; parameters: species or system BALB/c-nu nude mice; details: 100 mg/kg intraperitoneally, days 0, 2 and 4; end of observation period (day 24)
Outline: as §2

LoVo^Doxo cells = details: ref 13c, cited from earlier work
LoVo cells = details: read-out: IC50 LoVo; parental line; ref 13c; cited from earlier work
A549-T12 cells = details: ref 13c, cited from earlier work
A549 cells [10] = details: read-out: IC50 A549 (Table 3); parental line; ref 13c; cited from earlier work
CEM^Vbl100 cells = details: ref 13c, cited from earlier work
CEM cells = details: read-out: IC50 CEM; parental line; ref 13c; cited from earlier work
[11] = ratio of IC50 in resistant and nonresistant cell lines

bovine brain tubulin, sequence (P81947 whole entry): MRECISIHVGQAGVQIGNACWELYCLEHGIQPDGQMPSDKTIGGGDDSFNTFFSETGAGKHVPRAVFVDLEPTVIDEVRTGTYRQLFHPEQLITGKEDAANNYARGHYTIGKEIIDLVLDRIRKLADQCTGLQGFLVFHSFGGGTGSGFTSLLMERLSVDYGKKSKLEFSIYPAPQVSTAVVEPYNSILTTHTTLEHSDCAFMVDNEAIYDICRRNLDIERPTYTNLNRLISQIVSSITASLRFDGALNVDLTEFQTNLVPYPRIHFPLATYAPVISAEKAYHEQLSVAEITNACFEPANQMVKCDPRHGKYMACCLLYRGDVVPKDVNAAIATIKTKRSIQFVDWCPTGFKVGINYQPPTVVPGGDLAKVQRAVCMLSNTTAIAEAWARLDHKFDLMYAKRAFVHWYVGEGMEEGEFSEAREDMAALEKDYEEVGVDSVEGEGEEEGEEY
bovine brain tubulin, sequence (Q6B856 whole entry): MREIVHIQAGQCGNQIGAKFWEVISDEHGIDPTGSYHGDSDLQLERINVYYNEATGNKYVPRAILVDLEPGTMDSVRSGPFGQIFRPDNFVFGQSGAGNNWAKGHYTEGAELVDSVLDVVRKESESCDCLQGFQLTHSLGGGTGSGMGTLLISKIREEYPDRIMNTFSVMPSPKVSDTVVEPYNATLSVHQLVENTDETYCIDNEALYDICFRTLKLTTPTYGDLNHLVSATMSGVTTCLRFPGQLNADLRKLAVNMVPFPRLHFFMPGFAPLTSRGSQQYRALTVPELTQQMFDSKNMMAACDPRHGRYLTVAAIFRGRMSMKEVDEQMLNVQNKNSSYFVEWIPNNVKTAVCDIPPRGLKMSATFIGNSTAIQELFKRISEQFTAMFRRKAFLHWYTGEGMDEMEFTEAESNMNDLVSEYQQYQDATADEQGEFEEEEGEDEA

## COc1ccc(-c2nnnn2-c2cc(OC)c(OC)c(OC)c2)cc1N [1-(3,4,5-trimethoxyphenyl)-5-(4-methoxy,3-aminophenyl)-1H-tetrazole]
[1]
  IC50: 7.2 nM

## CCOc1ccc(-c2ncnn2-c2cc(OC)c(OC)c(OC)c2)cc1 [3a]
MCF-7 cells
  IC50: 50 ± 9 nM
Jurkat cells
  IC50: 5 ± 0.2 nM
A549 cells [2]
  IC50: 100 ± 20 nM
HL-60 cells
  IC50: 20 ± 3 nM
HeLa cells [3]
  IC50: 15 ± 4 nM

## CCOc1ccc(-c2nnnn2-c2cc(OC)c(OC)c(OC)c2)cc1 [4l, 1-(3,4,5-Trimethoxyphenyl)-5-(4-ethoxyphenyl)-1H-tetrazole]
Bcl-2
  Bcl-2 expression: only slightly affected
[4]
  body weight change of treated animals: no significant weight changes
HeLa cells [5]
  ROS production: induced the production of significant amounts of ROS
Bovine brain tubulin
  fold more potent than 5b in tubulin assembly: 2 fold
Bax
  Bax expression: no effect
HeLa cells [6]
  lowest concentration with a rise in G2/M cells: 30 nM
caspase-9
  caspase-9 activation: induced activation of caspase-9
HeLa cells [7]
  cells with depolarized mitochondria: induced a time and concentration-dependent increase in the proportion of cells with depolarized mitochondria
caspase-3
  caspase-3 activation: activation of caspase-3
XIAP
  XIAP expression: strongly reduced
Cyclin B1
  cyclin B1 expression: marked increase in cyclin B1 expression
HeLa cells [8]
  annexin-V positive cells: induced an accumulation of annexin-V positive cells

## CCCCOc1ccc(-c2nnnn2-c2cc(OC)c(OC)c(OC)c2)cc1 [4o, 5-(4-Butoxyphenyl)-1-(3,4,5-trimethoxyphenyl)-1H-tetrazole]
[9]
  antiproliferative activity: inactive

## CCCCCOc1ccc(-c2nnnn2-c2cc(OC)c(OC)c(OC)c2)cc1 [4p, 1-(3,4,5-Trimethoxyphenyl)-5-(4-(pentyloxy)phenyl)-1H-tetrazole]
[9]
  antiproliferative activity: inactive

## CCOc1ccc(-n2nnnc2-c2cc(OC)c(OC)c(OC)c2)cc1 [5b, 5-(3,4,5-Trimethoxyphenyl)-1-(4-ethoxyphenyl)-1H-tetrazole]
HeLa cells [5]
  ROS production: induced the production of significant amounts of ROS
HeLa cells [6]
  lowest concentration with a rise in G2/M cells: 30 nM
HeLa cells [7]
  cells with depolarized mitochondria: induced a time and concentration-dependent increase in the proportion of cells with depolarized mitochondria
HeLa cells [8]
  annexin-V positive cells: induced an accumulation of annexin-V positive cells

## COc1ccc(/C=C\c2cc(OC)c(OC)c(OC)c2)cc1O [compound 1, combretastatin A-4]
Jurkat cells
  IC50: 5 ± 0.6 nM
HT-29 xenograft
  reduction in tumor growth vs vehicle: 43.7%

## COc1cccc2c1C(=O)c1c(O)c3c(c(O)c1C2=O)C[C@@](O)(C(=O)CO)C[C@@H]3O[C@H]1C[C@H](N)[C@H](O)[C@H](C)O1 [doxorubicin]
LoVo^Doxo cells; [11]
  resistance ratio LoVoDoxo/LoVo: 109.6
LoVo^Doxo cells; read-out: IC50 LoVoDoxo, doxorubicin resistant line
  IC50: 13200 ± 210 nM
LoVo cells
  IC50: 120 ± 30 nM

## CC(=O)O[C@H]1C(=O)[C@@]2(C)[C@H]([C@H](OC(=O)c3ccccc3)[C@]3(O)C[C@H](OC(=O)[C@H](O)[C@@H](NC(=O)c4ccccc4)c4ccccc4)C(C)=C1C3(C)C)[C@]1(OC(C)=O)CO[C@@H]1C[C@@H]2O [paclitaxel]
A549-T12 cells; [11]
  resistance ratio A549-T12/A549: 10.4
A549-T12 cells; read-out: IC50 A549-T12, paclitaxel resistant line
  IC50: 75.2 ± 12.5 nM
A549 cells [10]
  IC50: 7.2 ± 0.1 nM

## CC[C@]1(O)C[C@@H]2CN(CCc3c([nH]c4ccccc34)[C@@](C(=O)OC)(c3cc4c(cc3OC)N(C)[C@H]3[C@@](O)(C(=O)OC)[C@H](OC(C)=O)[C@]5(CC)C=CCN6CC[C@]43[C@@H]65)C2)C1 [vinblastine]
CEM^Vbl100 cells; [11]
  resistance ratio CEMVbl100/CEM: 56.1
CEM^Vbl100 cells; read-out: IC50 CEMVbl100, vinblastine resistant line
  IC50: 230 ± 32 nM
CEM cells
  IC50: 4.1 ± 0.2 nM
